{"source": "ChEMBL document CHEMBL1123589", "about": "“Phenylpiperazine-based radiopharmaceuticals for brain imaging. 3. Synthesis and evaluation of radioiodinated 1-alkyl-4-phenylpiperazines” (J Med Chem, 1987)", "details_in_all_cases": "in vivo", "key": {"[1]": {"system": "Rattus norvegicus", "assay": "The biodistribution of the [125I]-labeled compound in rats after intravenous injection was evaluated in muscle at 0.25 hrs; value ranges from 0.03-0.04 (ID.kg/g)", "type": "ADME, organism-based, Muscle tissue", "procedure,_shortened": "(§1)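 Male Sprague-Dawley rats (250–300 g) under ether anesthesia given iv 0.1 mL saline containing 10–15 μCi of NCA ¹²⁵I-labeled agent (chloramine-T iodination, HPLC-purified). Groups of 3 killed at 0.25, 1 and 4 h. Blood and tissues excised, weighed and γ-counted. Values are mean (range) of % injected dose × body mass (kg) per gram of tissue.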"}, "[2]": {"system": "Rattus norvegicus", "assay": "The biodistribution of the [125I]-labeled compound in rats after intravenous injection was evaluated in fat at 0.25 hr (ID. kg/g)", "type": "ADME, organism-based, Adipose tissue", "procedure,_shortened": "(§2)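 Male Sprague-Dawley rats (250–300 g) under ether anesthesia were given an iv injection of no-carrier-added 125I-labelled agent (10–15 μCi in 0.1 mL saline). The agent was iodinated with chloramine-T in acetate buffer and purified by C-18 HPLC. Groups of N = 3 were killed at 0.25, 1 and 4 h. Blood and tissues were weighed and γ-counted. Values are % ID·kg/g, mean (range).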"}, "[3]": {"system": "Rattus norvegicus", "assay": "The biodistribution of the [125I]-labeled compound in rats after intravenous injection was evaluated in kidney at 4.00 hrs; value ranges from 0.26-0.35 (ID.kg/g)", "type": "ADME, organism-based", "procedure,_shortened": "(§3)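 Male Sprague-Dawley rats (250–300 g), under ether anesthesia, given 10–15 μCi of the NCA ¹²⁵I-labeled agent iv in 0.1 mL saline. Groups of N = 3 were killed at 0.25, 1 or 4 h. Blood and tissues were removed, weighed and counted in a γ-well scintillation counter. Values are mean % ID·kg/g (range).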"}, "[4]": {"system": "Rattus norvegicus", "assay": "The biodistribution of the [125I]-labeled compound in rats after intravenous injection was evaluated in blood at 4.00 hrs; value ranges from […]-0.09 (ID.kg/g)", "type": "ADME, organism-based", "procedure,_shortened": "as §2"}, "[5]": {"system": "Rattus norvegicus", "assay": "The biodistribution of the [125I]-labeled compound in rats after intravenous injection was evaluated in kidney at 1.00 hrs; value ranges from 0.26-0.35 (ID.kg/g)", "type": "ADME, organism-based", "procedure,_shortened": "as §3"}, "[6]": {"system": "Rattus norvegicus", "assay": "The biodistribution of the [125I]-labeled compound in rats after intravenous injection was evaluated in heart at 4.00 hrs; value ranges from 0.04-0.06 (ID.kg/g)", "type": "ADME, organism-based", "procedure,_shortened": "as §3"}, "[7]": {"system": "Rattus norvegicus", "assay": "The biodistribution of the [125I]-labeled compound in rats after intravenous injection was evaluated in fat at 1.00 hrs; value ranges from 0.07-0.09 (ID.kg/g)", "type": "ADME, organism-based, Adipose tissue", "procedure,_shortened": "as §2"}, "[8]": {"system": "Rattus norvegicus", "assay": "The biodistribution of the [125I]-labeled compound in rats after intravenous injection was evaluated in brain at 4.00 hrs; value ranges from 0.04-0.05 (ID.kg/g)", "type": "ADME, organism-based", "procedure,_shortened": "as §2"}, "[9]": {"system": "Rattus norvegicus", "assay": "The biodistribution of the [125I]-labeled compound in rats after intravenous injection was evaluated in adrenal at 4.00 hrs; value ranges from 0.20-0.32 (ID.kg/g)", "type": "ADME, organism-based", "procedure,_shortened": "as §2"}, "[10]": {"system": "Rattus norvegicus", "assay": "The biodistribution of the [125I]-labeled compound in rats after intravenous injection was evaluated in brain at 1.00 hrs; value ranges from 0.14-0.15 (ID.kg/g)", "type": "ADME, organism-based", "procedure,_shortened": "as §2"}, "[11]": {"system": "Rattus norvegicus", "assay": "The biodistribution of the [125I]-labeled compound in rats after intravenous injection was evaluated in lung at 4.00 hrs (ID.kg/g)", "type": "ADME, organism-based", "procedure,_shortened": "as §3"}, "[12]": {"system": "Rattus norvegicus", "assay": "The biodistribution of the [125I]-labeled compound in rats after intravenous injection was evaluated in adrenal at 0.25 hrs; value ranges from 1.25-1.44 (ID.kg/g)", "type": "ADME, organism-based", "procedure,_shortened": "as §2"}, "[13]": {"system": "Rattus norvegicus", "assay": "The biodistribution of the [125I]-labeled compound in rats after intravenous injection was evaluated in lung at 0.25 hrs; value ranges from 0.52-0.58 (ID.kg/g)", "type": "ADME, organism-based", "procedure,_shortened": "as §3"}, "[14]": {"system": "Rattus norvegicus", "assay": "The biodistribution of the [125I]-labeled compound in rats after intravenous injection was evaluated in liver at 1.00 hrs; value ranges from 0.54-0.58 (ID.kg/g)", "type": "ADME, organism-based", "procedure,_shortened": "as §3"}, "[15]": {"system": "Rattus norvegicus", "assay": "The biodistribution of the [125I]-labeled compound in rats after intravenous injection was evaluated in muscle at 1.00 hrs; value ranges from 0.03-0.04 (ID.kg/g)", "type": "ADME, organism-based, Muscle tissue", "procedure,_shortened": "as §1"}, "[16]": {"system": "Rattus norvegicus", "assay": "The biodistribution of the [125I]-labeled compound in rats after intravenous injection was evaluated in brain at 0.25 hrs; value ranges from 0.23-0.25 (ID.kg/g)", "type": "ADME, organism-based", "procedure,_shortened": "as §2"}, "[17]": {"system": "Rattus norvegicus", "assay": "The biodistribution of the [125I]-labeled compound in rats after intravenous injection was evaluated in lung at 1.00 hrs; value ranges from 0.34-0.43 (ID.kg/g)", "type": "ADME, organism-based", "procedure,_shortened": "as §3"}, "[18]": {"system": "Rattus norvegicus", "assay": "The biodistribution of the [125I]-labeled compound in rats after intravenous injection was evaluated in muscle at 4.00 hrs (ID.kg/g)", "type": "ADME, organism-based, Muscle tissue", "procedure,_shortened": "as §1"}, "[19]": {"system": "Rattus norvegicus", "assay": "The biodistribution of the [125I]-labeled compound in rats after intravenous injection was evaluated in liver at 4.00 hrs; value ranges from 0.40-0.61 (ID.kg/g)", "type": "ADME, organism-based", "procedure,_shortened": "as §3"}, "[20]": {"system": "Rattus norvegicus", "assay": "The biodistribution of the [125I]-labeled compound in rats after intravenous injection was evaluated in blood at 1.00 hrs (ID.kg/g)", "type": "ADME, organism-based", "procedure,_shortened": "as §2"}, "[21]": {"system": "Rattus norvegicus", "assay": "The biodistribution of the [125I]-labeled compound in rats after intravenous injection was evaluated in thyroid at 0.25 hrs; value ranges from 1.31-2.46( ID.kg/g)", "type": "ADME, organism-based, Thyroid gland", "procedure,_shortened": "as §1"}, "[22]": {"system": "Rattus norvegicus", "assay": "The biodistribution of the [125I]-labeled compound in rats after intravenous injection was evaluated in thyroid at 1.00 hrs; value ranges from 2.56-3.24 (ID.kg/g)", "type": "ADME, organism-based, Thyroid gland", "procedure,_shortened": "as §1"}, "[23]": {"system": "Rattus norvegicus", "assay": "The biodistribution of the [125I]-labeled compound in rats after intravenous injection was evaluated in fat at 4.00 hrs; value ranges from 0.07-0.09 (ID.kg/g)", "type": "ADME, organism-based, Adipose tissue", "procedure,_shortened": "as §2"}, "[24]": {"system": "Rattus norvegicus", "assay": "The biodistribution of the [125I]-labeled compound in rats after intravenous injection was evaluated in heart at 1.00 hrs; value ranges from 0.08-0.09 (ID.kg/g)", "type": "ADME, organism-based", "procedure,_shortened": "as §2"}, "[25]": {"system": "Rattus norvegicus", "assay": "The biodistribution of the [125I]-labeled compound in rats after intravenous injection was evaluated in blood at 0.25 hrs (ID.kg/g)", "type": "ADME, organism-based", "procedure,_shortened": "as §2"}, "[26]": {"system": "Rattus norvegicus", "assay": "The biodistribution of the [125I]-labeled compound in rats after intravenous injection was evaluated in liver at 0.25 hr; value ranges from 0.69-1.03 (ID.kg/g)", "type": "ADME, organism-based", "procedure,_shortened": "as §3"}, "[27]": {"system": "Rattus norvegicus", "assay": "The biodistribution of the [125I]-labeled compound in rats after intravenous injection was evaluated in kidney at 0.25 hr; value ranges from 0.28-0.32 (ID.kg/g)", "type": "ADME, organism-based", "procedure,_shortened": "as §3"}, "[28]": {"system": "Rattus norvegicus", "assay": "The biodistribution of the [125I]-labeled compound in rats after intravenous injection was evaluated in adrenal at 1.00 hrs; value ranges from 0.84-1.04 (ID.kg/g)", "type": "ADME, organism-based", "procedure,_shortened": "as §2"}, "[29]": {"system": "Rattus norvegicus", "assay": "The biodistribution of the [125I]-labeled compound in rats after intravenous injection was evaluated in heart at 0.25 hrs (ID.kg/g)", "type": "ADME, organism-based", "procedure,_shortened": "as §2"}, "[30]": {"system": "Rattus norvegicus", "assay": "The biodistribution of the [125I]-labeled compound in rats after intravenous injection was evaluated in thyroid at 4.00 hrs; value ranges from 14.14-15.81 (ID.kg/g)", "type": "ADME, organism-based, Thyroid gland", "procedure,_shortened": "as §1"}}, "data": [{"smiles": "CCN1CCN(c2ccc(I)cc2)CC1", "values": [{"measurement": "Biodistribution", "setting": "[1]", "result": 0.04, "unit": "%"}, {"measurement": "Biodistribution", "setting": "[2]", "result": 0.09, "unit": "% ID·kg/g"}, {"measurement": "Biodistribution", "setting": "[3]", "result": 0.35, "unit": "%"}, {"measurement": "Biodistribution", "setting": "[4]", "result": 0.09, "unit": "%"}, {"measurement": "Biodistribution", "setting": "[5]", "result": 0.35, "unit": "%"}, {"measurement": "Biodistribution", "setting": "[6]", "result": 0.06, "unit": "%"}, {"measurement": "Biodistribution", "setting": "[7]", "result": 0.09, "unit": "%"}, {"measurement": "Biodistribution", "setting": "[8]", "result": 0.05, "unit": "%"}, {"measurement": "Biodistribution", "setting": "[9]", "result": 0.32, "unit": "%"}, {"measurement": "Biodistribution", "setting": "[10]", "result": 0.16, "unit": "%"}, {"measurement": "Biodistribution", "setting": "[11]", "result": 0.17, "unit": "%"}, {"measurement": "Biodistribution", "setting": "[12]", "result": 1.44, "unit": "%"}, {"measurement": "Biodistribution", "setting": "[13]", "result": 0.58, "unit": "%"}, {"measurement": "Biodistribution", "setting": "[14]", "result": 0.58, "unit": "%"}, {"measurement": "Biodistribution", "setting": "[15]", "result": 0.04, "unit": "%"}, {"measurement": "Biodistribution", "setting": "[16]", "result": 0.25, "unit": "%"}, {"measurement": "Biodistribution", "setting": "[17]", "result": 0.43, "unit": "%"}, {"measurement": "Biodistribution", "setting": "[18]", "result": 0.02, "unit": "%ID·kg/g"}, {"measurement": "Biodistribution", "setting": "[19]", "result": 0.61, "unit": "%"}, {"measurement": "Biodistribution", "setting": "[20]", "result": 0.07, "unit": "% ID·kg/g"}, {"measurement": "Biodistribution", "setting": "[21]", "result": 2.46, "unit": "%"}, {"measurement": "Biodistribution", "setting": "[22]", "result": 3.24, "unit": "%"}, {"measurement": "Biodistribution", "setting": "[23]", "result": 0.09, "unit": "%"}, {"measurement": "Biodistribution", "setting": "[24]", "result": 0.09, "unit": "%"}, {"measurement": "Biodistribution", "setting": "[25]", "result": 0.04, "unit": "% ID·kg/g"}, {"measurement": "Biodistribution", "setting": "[26]", "result": 1.03, "unit": "%"}, {"measurement": "Biodistribution", "setting": "[27]", "result": 0.38, "unit": "%"}, {"measurement": "Biodistribution", "setting": "[28]", "result": 1.04, "unit": "%"}, {"measurement": "Biodistribution", "setting": "[29]", "result": 0.1, "unit": "%"}, {"measurement": "Biodistribution", "setting": "[30]", "result": 15.81, "unit": "%"}]}]}
